Results as given in ChEMBL document CHEMBL1649289, “Paradoxical growth of Candida dubliniensis does not preclude in vivo response to echinocandin therapy” (2009).
In brackets after ≈: the same amount, converted by molar mass.

Key:
Type in all cases: functional
Candida dubliniensis [1] = test: Antifungal activity against Candida dubliniensis 10035 by hemocytometry
Summary of the method: (§1)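 Minimal fungicidal concentration from the broth dilution test, defined as the lowest drug level giving ≥99.9% reduction in CFU/ml. Inocula were adjusted by hemocytometer.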

Candida dubliniensis [2] = test: Antifungal activity against Candida dubliniensis 10034 assessed as compound concentration at which paradoxical growth of observed after 24 hrs
Summary of the method: (§2)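 In the same broth dilution (CLSI M27-A3) tests, read at 24 or 48 h, this is the range of drug concentrations over which paradoxical growth appeared. It was not set when growth occurred across the whole tested range (trailing).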

Candida dubliniensis [3] = test: Antifungal activity against Candida dubliniensis 9453 after 24 hrs; settings: Candida dubliniensis, 9453, 24 h
Summary of the method: (§3)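 CLSI M27-A3 broth microdilution. Yeast inoculum was adjusted with a hemocytometer. MIC was read at 24 h or 48 h as the lowest concentration giving 50% growth inhibition.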

Candida dubliniensis [4] = test: Antifungal activity against Candida dubliniensis 10031 after 24 hrs; settings: Candida dubliniensis, 10031, 24 h; summary of the method: as §3
Candida dubliniensis [5] = test: Antifungal activity against Candida dubliniensis 10033 by hemocytometry; summary of the method: as §1
Candida dubliniensis [6] = test: Antifungal activity against Candida dubliniensis 9456 after 48 hrs; settings: Candida dubliniensis, 9456, 48 h; summary of the method: as §3
Candida dubliniensis [7] = test: Antifungal activity against Candida dubliniensis 9456 by hemocytometry; summary of the method: as §1
Candida dubliniensis [8] = test: Antifungal activity against Candida dubliniensis FMR 10034 infected in OF1 mouse assessed as fungal count in spleen at 1 mg/kg/day, iv […]
Summary of the method: (§4)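 Immunocompetent male OF1 mice, 10 per group, were challenged i.v. with 1.5 × 10^7 CFU. Drug was given i.v. once daily at 1 or 10 mg/kg for 3 days, starting 24 h post-challenge; controls were untreated. Mice were killed 1 day after the last dose. Kidneys and spleen were homogenized in saline, serial 10-fold dilutions were plated on Sabouraud agar at 35°C for 3 days, and mean log10 CFU was reported.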

Candida dubliniensis [9] = test: Antifungal activity against Candida dubliniensis FMR 10032 infected in immunosuppressed OF1 mouse assessed as fungal count in kidney at 1 mg/kg/day, iv […]
Summary of the method: (§5)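 Male OF1 mice, 10 per group, were immunosuppressed on infection day with cyclophosphamide 200 mg/kg i.p. plus 5-fluorouracil 150 mg/kg i.v., then challenged i.v. with 1.5 × 10^5 CFU. Drug was given at 1 mg/kg i.v. once daily for 5 days, starting 24 h after challenge. One day after treatment ended, kidney and spleen homogenates were plated in 10-fold dilutions on Sabouraud agar (35°C, 3 days) and mean log10 CFU was reported.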

Candida dubliniensis [10] = test: Antifungal activity against Candida dubliniensis 10032 by hemocytometry; summary of the method: as §1
Candida dubliniensis [11] = test: Antifungal activity against Candida dubliniensis 10033 after 48 hrs; settings: Candida dubliniensis, 10033, 48 h; summary of the method: as §3
Candida dubliniensis [12] = test: Antifungal activity against Candida dubliniensis FMR 10034 infected in immunosuppressed OF1 mouse assessed as fungal count in kidney at 1 mg/kg/day, iv […]; summary of the method: as §5
Candida dubliniensis [13] = test: Antifungal activity against Candida dubliniensis 10031 assessed as compound concentration at which paradoxical growth of observed after 24 hrs; summary of the method: as §2
Candida dubliniensis [14] = test: Antifungal activity against Candida dubliniensis 10031 after 48 hrs; settings: Candida dubliniensis, 10031, 48 h; summary of the method: as §3
Candida dubliniensis [15] = test: Antifungal activity against Candida dubliniensis 10034 after 48 hrs; settings: Candida dubliniensis, 10034, 48 h; summary of the method: as §3
Candida dubliniensis [16] = test: Antifungal activity against Candida dubliniensis 9453 after 48 hrs; settings: Candida dubliniensis, 9453, 48 h; summary of the method: as §3
Candida dubliniensis [17] = test: Antifungal activity against Candida dubliniensis 10033 assessed as compound concentration at which paradoxical growth of observed after 24 hrs; summary of the method: as §2
Candida dubliniensis [18] = test: Antifungal activity against Candida dubliniensis 10035 assessed as compound concentration at which paradoxical growth of observed after 48 hrs; summary of the method: as §2
Candida dubliniensis [19] = test: Antifungal activity against Candida dubliniensis 10031 by hemocytometry; summary of the method: as §1
Candida dubliniensis [20] = test: Antifungal activity against Candida dubliniensis FMR 10034 infected in OF1 mouse assessed as fungal count in kidney at 10 mg/kg/day, iv […]; summary of the method: as §4
Candida dubliniensis [21] = test: Antifungal activity against Candida dubliniensis 10032 after 48 hrs; settings: Candida dubliniensis, 10032, 48 h; summary of the method: as §3
Candida dubliniensis [22] = test: Antifungal activity against Candida dubliniensis 10034 assessed as compound concentration at which paradoxical growth of observed after 48 hrs; summary of the method: as §2
Candida dubliniensis [23] = test: Antifungal activity against Candida dubliniensis 10035 after 24 hrs; settings: Candida dubliniensis, 10035, 24 h; summary of the method: as §3
Candida dubliniensis [24] = test: Antifungal activity against Candida dubliniensis 9456 assessed as compound concentration at which paradoxical growth of observed after 24 hrs; summary of the method: as §2
Candida dubliniensis [25] = test: Antifungal activity against Candida dubliniensis 10033 after 24 hrs; settings: Candida dubliniensis, 10033, 24 h; summary of the method: as §3
Candida dubliniensis [26] = test: Antifungal activity against Candida dubliniensis 9453 assessed as compound concentration at which paradoxical growth of observed after 24 hrs; summary of the method: as §2
Candida dubliniensis [27] = test: Antifungal activity against Candida dubliniensis FMR 10034 infected in OF1 mouse assessed as fungal count in kidney at 1 mg/kg/day, iv […]; summary of the method: as §4
Candida dubliniensis [28] = test: Antifungal activity against Candida dubliniensis 10034 after 24 hrs; settings: Candida dubliniensis, 10034, 24 h; summary of the method: as §3
Candida dubliniensis [29] = test: Antifungal activity against Candida dubliniensis 9456 after 24 hrs; settings: Candida dubliniensis, 9456, 24 h; summary of the method: as §3
Candida dubliniensis [30] = test: Antifungal activity against Candida dubliniensis FMR 10032 infected in immunosuppressed OF1 mouse assessed as fungal count in spleen at 1 mg/kg/day, iv […]; summary of the method: as §5
Candida dubliniensis [31] = test: Antifungal activity against Candida dubliniensis FMR 10032 infected in OF1 mouse assessed as fungal count in kidney at 1 mg/kg/day, iv […]; summary of the method: as §4
Candida dubliniensis [32] = test: Antifungal activity against Candida dubliniensis 10034 by hemocytometry; summary of the method: as §1
Candida dubliniensis [33] = test: Antifungal activity against Candida dubliniensis FMR 10032 infected in OF1 mouse assessed as fungal count in kidney at 10 mg/kg/day, iv […]; summary of the method: as §4
Candida dubliniensis [34] = test: Antifungal activity against Candida dubliniensis FMR 10032 infected in OF1 mouse assessed as fungal count in spleen at 1 mg/kg/day, iv […]; summary of the method: as §4
Candida dubliniensis [35] = test: Antifungal activity against Candida dubliniensis 10033 assessed as compound concentration at which paradoxical growth of observed after 48 hrs
Summary of the method: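 Broth dilution susceptibility testing of yeasts per CLSI reference method M27-A3, with inocula adjusted by hemocytometer count. Wells were read at 24 and 48 h. The paradoxical growth range is the span of drug concentrations (μg/ml) over which growth reappeared above the inhibitory concentration. Where growth occurred across the entire concentration range (trailing), no range was determined.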

Candida dubliniensis [36] = test: Antifungal activity against Candida dubliniensis 10035 after 48 hrs; settings: Candida dubliniensis, 10035, 48 h; summary of the method: as §3
Candida dubliniensis [37] = test: Antifungal activity against Candida dubliniensis 9453 by hemocytometry; summary of the method: as §1
Candida dubliniensis [38] = test: Antifungal activity against Candida dubliniensis FMR 10034 infected in OF1 mouse assessed as fungal count in spleen at 10 mg/kg/day, iv […]; summary of the method: as §4
Candida dubliniensis [39] = test: Antifungal activity against Candida dubliniensis FMR 10034 infected in immunosuppressed OF1 mouse assessed as fungal count in spleen at 1 mg/kg/day, iv […]; summary of the method: as §5
Candida dubliniensis [40] = test: Antifungal activity against Candida dubliniensis 10032 after 24 hrs; settings: Candida dubliniensis, 10032, 24 h; summary of the method: as §3
Candida dubliniensis [41] = test: Antifungal activity against Candida dubliniensis FMR 10032 infected in OF1 mouse assessed as fungal count in spleen at 10 mg/kg/day, iv […]; summary of the method: as §4

- MIC50 (Candida dubliniensis [3]): 0.25 µg/mL (≈ 0.229 µM)
- MIC50 (Candida dubliniensis [4]): 0.125 µg/mL (≈ 0.114 µM)
- MIC50 (Candida dubliniensis [6]): 0.25 µg/mL (≈ 0.229 µM)
- MIC50 (Candida dubliniensis [11]): 0.25 µg/mL (≈ 0.229 µM)
- MIC50 (Candida dubliniensis [14]): 0.25 µg/mL (≈ 0.229 µM)
- MIC50 (Candida dubliniensis [15]): 0.25 µg/mL (≈ 0.229 µM)
- MIC50 (Candida dubliniensis [16]): 0.25 µg/mL (≈ 0.229 µM)
- MIC50 (Candida dubliniensis [21]): 0.06 µg/mL (≈ 0.0549 µM)
- MIC50 (Candida dubliniensis [23]): 0.06 µg/mL (≈ 0.0549 µM)
- MIC50 (Candida dubliniensis [25]): 0.25 µg/mL (≈ 0.229 µM)
- MIC50 (Candida dubliniensis [28]): 0.125 µg/mL (≈ 0.114 µM)
- MIC50 (Candida dubliniensis [29]): 0.25 µg/mL (≈ 0.229 µM)
- MIC50 (Candida dubliniensis [36]): 0.06 µg/mL (≈ 0.0549 µM)
- MIC50 (Candida dubliniensis [40]): 0.06 µg/mL (≈ 0.0549 µM)
SMILES: CC[C@H](C)C[C@H](C)CCCCCCCCC(=O)N[C@H]1C[C@@H](O)[C@@H](NCCN)NC(=O)[C@@H]2[C@@H](O)CCN2C(=O)[C@H]([C@H](O)CCN)NC(=O)[C@H]([C@H](O)[C@@H](O)c2ccc(O)cc2)NC(=O)[C@@H]2C[C@@H](O)CN2C(=O)[C@H]([C@@H](C)O)NC1=O [CASPOFUNGIN]
- MFC (Candida dubliniensis [1]): 0.5 µg/mL (≈ 0.457 µM)
- Activity (Candida dubliniensis [2]): 16 µg/mL
- MFC (Candida dubliniensis [5]): > 16 µg/mL
- MFC (Candida dubliniensis [7]): > 16 µg/mL
- log10cfu (Candida dubliniensis [8]): 4.21
- log10cfu (Candida dubliniensis [9]): 1.77
- MFC (Candida dubliniensis [10]): 4 µg/mL (≈ 3.66 µM)
- log10cfu (Candida dubliniensis [12]): 3.39
- Activity (Candida dubliniensis [13]): 8 µg/mL
- Activity (Candida dubliniensis [17]): 8 µg/mL
- Activity (Candida dubliniensis [18]): 8 µg/mL
- MFC (Candida dubliniensis [19]): > 16 µg/mL
- log10cfu (Candida dubliniensis [20]): 4.09
- Activity (Candida dubliniensis [22]): 1 µg/mL
- Activity (Candida dubliniensis [24]): 8 µg/mL
- Activity (Candida dubliniensis [26]): 8 µg/mL
- log10cfu (Candida dubliniensis [27]): 4.5
- log10cfu (Candida dubliniensis [30]): 1.26
- log10cfu (Candida dubliniensis [31]): 3.41
- MFC (Candida dubliniensis [32]): > 16 µg/mL
- log10cfu (Candida dubliniensis [33]): 3.08
- log10cfu (Candida dubliniensis [34]): 3.56
- Activity (Candida dubliniensis [35]): 2 µg/mL
- MFC (Candida dubliniensis [37]): > 16 µg/mL
- log10cfu (Candida dubliniensis [38]): 3.89
- log10cfu (Candida dubliniensis [39]): 2.08
- log10cfu (Candida dubliniensis [41]): 3.38
